Laboratory results published in ChEMBL document CHEMBL1138528, “Discovery of tetrasubstituted imidazolines as potent and selective neuropeptide Y Y5 receptor antagonists: reduced human ether-a-go-go related gene potassium channel binding affinity and potent antiobesity effect” (J Med Chem, 2009).
pIC50: −log10 of the molar value. Calls of active or inactive are those of the source. No cut-off for these calls is given here.

What was measured:
[1] = Bioavailability in rhesus monkey at 1 mg/kg, po and 0.3 mg/kg, iv administered as single dose; assay type: ADME, organism-based, Macaca mulatta; conditions: in vivo
[2] = AUC (0 to infinity) in rhesus monkey at 1 mg/kg, po administered as single dose; assay type: ADME, organism-based, Macaca mulatta; design: dose 1 mg/kg, route oral, time infinity; conditions: plasma
Canis familiaris [3] = test: Cardiotoxicity in Beagle dog assessed as change in left ventricular systolic pressure at 5 mg/kg, iv; assay type: toxicity, organism-based, Canis lupus familiaris, Heart left ventricle; design: dose 5 mg/kg, route intravenous; conditions: in vivo
Canis familiaris [4] = test: Cardiotoxicity in Beagle dog assessed as prolongation of QTc interval at 5 mg/kg, iv; assay type: toxicity, organism-based, Canis lupus familiaris; design: dose 5 mg/kg, route intravenous; conditions: in vivo
[5] = Plasma clearance in rhesus monkey plasma at 0.3 mg/kg, iv administered as single dose; assay type: ADME, organism-based, Macaca mulatta; design: dose 0.3 mg/kg, route intravenous
[6] = Plasma concentration in Sprague-Dawley rat at 10 mg/kg, po after 2 hrs; assay type: ADME, organism-based; design: dose 10 mg/kg, route oral
In short: (§1)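 Male SD rats (7-10 weeks, 200-400 g) dosed orally at 10 mg/kg in 0.5% methylcellulose; at 2 h aortic blood taken under isoflurane. Plasma, brain homogenate (sonicated in water) and CSF deproteinized with 3-fold ethanol plus internal standard, -20 °C 20 min, centrifuged; LC/MS/MS with relative calibration curve. Mean, n = 2-3.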

Canis familiaris [7] = test: Cardiotoxicity in Beagle dog assessed as change in femoral blood flow at 5 mg/kg, iv; assay type: toxicity, organism-based, Canis lupus familiaris; design: dose 5 mg/kg, route intravenous; conditions: in vivo
Brain = test: Drug level in Sprague-Dawley rat brain at 10 mg/kg, po after 2 hrs; assay type: ADME, organism-based; design: dose 10 mg/kg, route oral; conditions: in vivo; in short: as §1
[8] = Cmax in Beagle dog at 5 mg/kg, iv; assay type: ADME, organism-based, Canis lupus familiaris; design: dose 5 mg/kg, route intravenous; conditions: in vivo
Cerebrospinal fluid = test: Drug level in Sprague-Dawley rat cerebrospinal fluid at 10 mg/kg, po after 2 hrs; assay type: ADME, organism-based; design: dose 10 mg/kg, route oral; conditions: in vivo, 2 h; in short: as §1
[9] = Metabolic stability in rat hepatocytes assessed as hepatic clearance by serum incubation method; assay type: ADME, cell-based, Liver, Hepatocyte
[10] = Cmax in Sprague-Dawley rat at 1 mg/kg, iv and 1 mg/kg, po administered as single dose; assay type: ADME, organism-based; conditions: in vivo
[11] = AUC (0 to infinity) in Sprague-Dawley rat at 1 mg/kg, po administered as single dose; assay type: ADME, organism-based; design: time infinity, dose 1 mg/kg, route oral; conditions: plasma
Rattus norvegicus [12] = test: Inhibition of D-[Trp34]NPY-induced acute food intake in Sprague-Dawley rat at 0.1 mg/kg, po pretreated 2 hrs prior to D-[Trp34]NPY challenge measured after 2 hrs; assay type: functional
In short: (§2)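 SD rats (10-15 weeks) with stereotaxic third-ventricle cannula, tested ≥1 wk post-surgery in light cycle. Oral dose in 0.5% methylcellulose, then 2 h later D-Trp34NPY 1 µg/0.4 µL in aCSF into third ventricle; food intake over 2 h. Mean ± SEM, n = 5-9; Dunnett's test versus agonist-only group.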

Rattus norvegicus [13] = test: Inhibition of D-[Trp34]NPY-induced acute food intake in Sprague-Dawley rat at 1 mg/kg, po pretreated 2 hrs prior to D-[Trp34]NPY challenge measured after 2 hrs; assay type: functional; in short: as §2
[14] = Octanol-water distribution coefficient, log D at pH 7.4; assay type: physicochemical
[15] = biological target: Neuropeptide Y receptor type 4 (Homo sapiens, UniProt P50391); test: Binding affinity to human neuropeptide Y4 receptor
Sequence of Neuropeptide Y receptor type 4 (P50391 whole entry): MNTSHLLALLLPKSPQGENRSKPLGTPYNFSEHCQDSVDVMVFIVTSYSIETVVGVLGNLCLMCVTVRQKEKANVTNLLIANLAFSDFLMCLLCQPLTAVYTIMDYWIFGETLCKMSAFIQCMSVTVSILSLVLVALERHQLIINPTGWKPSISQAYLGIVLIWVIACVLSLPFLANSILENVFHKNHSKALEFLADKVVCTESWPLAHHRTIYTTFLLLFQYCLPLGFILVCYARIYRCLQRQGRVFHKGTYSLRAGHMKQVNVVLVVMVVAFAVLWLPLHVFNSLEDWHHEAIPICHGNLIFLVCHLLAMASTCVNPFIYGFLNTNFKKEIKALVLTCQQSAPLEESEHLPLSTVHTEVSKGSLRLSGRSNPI

Rattus norvegicus [16] = test: Inhibition of D-[Trp34]NPY-induced acute food intake in Sprague-Dawley rat at 0.3 mg/kg, po pretreated 2 hrs prior to D-[Trp34]NPY challenge measured after 2 hrs; assay type: functional; in short: as §2
Canis familiaris [17] = test: Cardiotoxicity in Beagle dog assessed as change in cardiac output pressure at 5 mg/kg, iv; assay type: toxicity, organism-based, Canis lupus familiaris, Heart; design: dose 5 mg/kg, route intravenous; conditions: in vivo
[18] = Volume of distribution at steady state in Sprague-Dawley rat at 1 mg/kg, iv and 1 mg/kg, po administered as single dose; assay type: ADME, organism-based; conditions: in vivo, read-out: Vdss
[19] = Plasma clearance in Sprague-Dawley rat plasma at 1 mg/kg, iv administered as single dose; assay type: ADME, organism-based; design: dose 1 mg/kg, route intravenous
[20] = Cmax in rhesus monkey at 1 mg/kg, po and 0.3 mg/kg, iv administered as single dose; assay type: ADME, organism-based, Macaca mulatta; conditions: in vivo
Mus musculus [21] = test: Reduction in body weight in moderately high fat diet-induced obese C57BL/6J mouse model at 3 mg/kg, po qid for 5 days followed by BID for 15 days; assay type: functional, organism-based; design: dose 3 mg/kg
Mus musculus [22] = test: Reduction in body weight in moderately high fat diet-induced obese C57BL/6J mouse model at 10 mg/kg, po qid for 5 days followed by BID for 15 days; assay type: functional, organism-based; design: dose 10 mg/kg
Canis familiaris [23] = test: Cardiotoxicity in Beagle dog assessed as change in cardiac contractility pressure at 5 mg/kg, iv; assay type: toxicity, organism-based, Canis lupus familiaris, Heart; design: dose 5 mg/kg, route intravenous; conditions: in vivo
[24] = Cmax in Beagle dog at 2 mg/kg, iv; assay type: ADME, organism-based, Canis lupus familiaris; design: dose 2 mg/kg, route intravenous; conditions: in vivo
[25] = Volume of distribution at steady state in rhesus monkey at 1 mg/kg, po and 0.3 mg/kg, iv administered as single dose; assay type: ADME, organism-based, Macaca mulatta; conditions: in vivo, read-out: Vdss
[26] = biological target: T1, Neuropeptide Y receptor type 1 (Homo sapiens, UniProt P25929); test: Binding affinity to human neuropeptide Y1 receptor
T1 sequence (P25929 whole entry): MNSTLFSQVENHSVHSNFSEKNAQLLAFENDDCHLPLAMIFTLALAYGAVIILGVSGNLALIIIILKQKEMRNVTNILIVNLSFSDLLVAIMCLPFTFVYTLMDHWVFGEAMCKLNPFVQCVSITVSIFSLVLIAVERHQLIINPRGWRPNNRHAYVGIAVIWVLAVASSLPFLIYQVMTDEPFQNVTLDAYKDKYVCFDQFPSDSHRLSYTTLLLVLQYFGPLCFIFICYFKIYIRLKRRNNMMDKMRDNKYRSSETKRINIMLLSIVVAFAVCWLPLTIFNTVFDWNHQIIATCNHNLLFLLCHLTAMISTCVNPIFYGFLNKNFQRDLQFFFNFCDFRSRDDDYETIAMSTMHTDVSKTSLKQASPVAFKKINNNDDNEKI

Canis familiaris [27] = test: Cardiotoxicity in Beagle dog assessed as change in mean arterial pressure at 5 mg/kg, iv; assay type: toxicity, organism-based, Canis lupus familiaris, Artery; design: dose 5 mg/kg, route intravenous; conditions: in vivo
[28] = biological target: T2, Neuropeptide Y receptor type 2 (Homo sapiens, UniProt P49146); test: Binding affinity to human neuropeptide Y2 receptor
T2 sequence (P49146 whole entry): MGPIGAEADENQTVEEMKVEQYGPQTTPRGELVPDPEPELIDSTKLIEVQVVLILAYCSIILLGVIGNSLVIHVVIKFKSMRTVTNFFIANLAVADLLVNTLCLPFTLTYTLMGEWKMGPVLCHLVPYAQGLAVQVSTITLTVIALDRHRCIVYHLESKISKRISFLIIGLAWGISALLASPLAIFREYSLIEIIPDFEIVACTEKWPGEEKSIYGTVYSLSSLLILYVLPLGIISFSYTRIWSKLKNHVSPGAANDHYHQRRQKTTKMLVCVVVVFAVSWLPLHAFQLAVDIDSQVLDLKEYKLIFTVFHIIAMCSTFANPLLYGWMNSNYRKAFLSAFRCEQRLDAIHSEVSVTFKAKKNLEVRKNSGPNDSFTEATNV

Mus musculus [29] = test: Reduction in body weight in moderately high fat diet-induced obese Y5 receptor-deficient mouse model at 3 mg/kg, po BID 15 days; assay type: functional, organism-based; design: dose 3 mg/kg
[30] = Bioavailability in Sprague-Dawley rat at 1 mg/kg, iv and 1 mg/kg, po administered as single dose; assay type: ADME, organism-based; conditions: in vivo
Canis familiaris [31] = test: Cardiotoxicity in Beagle dog assessed as adverse events at 2 mg/kg, iv; assay type: toxicity, organism-based, Canis lupus familiaris; design: dose 2 mg/kg, route intravenous; conditions: in vivo
[32] = Ratio of drug level from brain to plasma in Sprague-Dawley rat at 10 mg/kg, po after 2 hrs; assay type: ADME, organism-based; design: dose 10 mg/kg, route oral; in short: as §1

For `C[C@@H]1NC(c2cc(C#N)ccn2)=N[C@@]1(c1ccc(F)cc1)c1ccc(F)nc1`, the bioavailability [1] was 76%, the AUC(0-inf) [2] was 4.6 µM·h and the Activity (Canis familiaris [3]) was 29%. It also gave an Activity (Canis familiaris [4]) of 7%, a clearance [5] of 8 mL/min/kg and a concentration at 2 h [6] of 2600 nM. For the same compound, the Activity (Canis familiaris [7]) was -32%, the Drug uptake (Brain) was 7 nmol/g and the Cmax [8] was 25 µM. For the same compound, the Drug uptake (Cerebrospinal fluid) was 0.21 µM, the CLhep predicted [9] was 18 mL/min/kg and the Cmax [10] was 500 nM. For the same compound, the AUC(0-inf) [11] was 1.8 µM·h, the inhibition in vivo at 0.1 mg/kg (Rattus norvegicus [12]) was 5% and the inhibition in vivo at 1 mg/kg (Rattus norvegicus [13]) was 93%. The logD [14] was 3.2, the pIC50 [15] was < 5.00 and the inhibition in vivo at 0.3 mg/kg (Rattus norvegicus [16]) was 54%. For the same compound, the Activity (Canis familiaris [17]) was 46%, the Vd [18] was 6.2 L/kg and the clearance [19] was 20 mL/min/kg. For the same compound, the Cmax [20] was 590 nM, the Activity (Mus musculus [21]) was “Active” and the Activity (Mus musculus [22]) was “Active”. It also gave an Activity (Canis familiaris [23]) of 50%, a Cmax [24] of 12 µM and a Vd [25] of 4.4 L/kg. The pIC50 [26] was < 5.00, the Activity (Canis familiaris [27]) was 28% and the pIC50 [28] was < 5.00. For the same compound, the Activity (Mus musculus [29]) was “inactive”, the bioavailability [30] was 77% and the Activity (Canis familiaris [31]) was “Non-toxic”. The Kp at 2 h [32] was 2.7.
